Experimental data taken from ChEMBL document CHEMBL3804769, “Antibacterial Diamines Targeting Bacterial Membranes” (J Med Chem, 2016).
Active and inactive are the calls of the source. No cut-off for these calls is given here.

Legend:
[1] = tested on: Staphylococcus aureus; experiment: Antibacterial activity against Staphylococcus aureus RN4220 ATCC 35556 in early exponential-phase assessed as numerous spherical double layered mesosome like structures at 2 times MIC99 after 30 to 60 mins by transmission electron microscopy; format: functional, organism-based
Outline: (§1)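 Cells grown in LB to early exponential phase (OD600 ~0.4). Exposed to 2× MIC99 for 15–60 min, washed twice in phosphate buffer, fixed in 2.5% glutaraldehyde, then imaged by transmission electron microscopy.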

[2] = tested on: Staphylococcus aureus; experiment: Potentiation of kanamycin-induced antibacterial activity against Staphylococcus aureus RN4220 ATCC 35556 assessed as kanamycin MIC at 0.5 times MIC99 after 24 hrs by checkerboard assay (reference value: 16 ug/ml); format: functional; conditions: RN4220 ATCC 35556, 24 h
Outline: (§2)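 Checkerboard assay: compound serially diluted along one axis of a 96-well plate and antibiotic along the other, in LB. Each well inoculated with 2 × 10⁴ CFU and incubated 24 h at 37 °C. ΣFIC = FIC A + FIC B, where each FIC is the combination MIC99 divided by the MIC99 of that drug alone.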

[3] = Selectivity index, ratio of CC50 for human A549 cells to MIC99 for Staphylococcus aureus RN4220 ATCC 35556; format: toxicity, cell-based; conditions: read-out: Selectivity Index
Outline: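 CC50: HEK293T/17 or A549 cells seeded at 10⁴ per well in DMEM with 10% FBS at 37 °C, 5% CO2. After 24 h, wells PBS-washed and serially diluted compound applied for 48 h, with viability read by MTS and CC50 taken by nonlinear regression. MIC99 by CLSI broth microdilution, overnight at 37 °C without shaking, from three independent tests. SI = CC50/MIC99.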

[4] = tested on: Staphylococcus aureus; experiment: Antibacterial activity against Staphylococcus aureus RN4220 ATCC 35556 at 0.5 times MIC99 after 24 hrs by checkerboard assay in presence of ampicillin; format: functional; outline: as §2
[5] = tested on: Escherichia coli; experiment: Antibacterial activity against Escherichia coli ANS1 incubated overnight by microbroth dilution method; format: functional
Outline: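 Bacteria grown in LB medium. CLSI microbroth dilution in 96-well plates, overnight at 37 °C without shaking. MIC99 taken as the lowest concentration giving complete growth inhibition. Three independent determinations, reported as mean ± SD.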

[6] = tested on: Pseudomonas aeruginosa; experiment: Bactericidal activity against Pseudomonas aeruginosa PAO1 ATCC 47085 assessed as reduction in bacterial burden at 0.5 times MIC99 after 3 to 24 hrs by time kill assay in presence of 0.5 times MIC99 of kanamycin relative to control; format: functional, organism-based
Outline: (§3)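 Combination time-kill in LB at 1 × 10⁶ CFU/mL starting inoculum. Arms were compound or kanamycin alone at 1× and 0.5× MIC99, and the two combined at 0.5× MIC99 each. Incubated at 37 °C with shaking at 300 rpm. Viable counts taken by dilution and plating on LB agar at 0, 3, 6 and 24 h.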

[7] = tested on: Pseudomonas aeruginosa; experiment: Antibacterial activity against Pseudomonas aeruginosa PAO1 ATCC 47085 assessed as increase in outer membrane permeability at 1 to 4 times MIC99 by fluorescent probe 1-N-phenylnaphthylamine based fluorescence assay; format: functional, organism-based
Outline: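 PAO1 cells harvested at OD600 ~0.5, washed, and resuspended in 5 mM HEPES pH 7.2 with 10 μM NPN (final) and 10 mM sodium azide (final). Held 30 min at room temperature in the dark. Compound added at 4× or 1× MIC99 and NPN fluorescence recorded continuously (ex 350/em 420 nm). Gentamicin at 4× MIC99 as positive control. Three independent experiments.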

[8] = tested on: Pseudomonas aeruginosa; experiment: Antibacterial activity against Pseudomonas aeruginosa PAO1 ATCC 47085 at 0.5 times MIC99 after 24 hrs by checkerboard assay in presence of ampicillin; format: functional; outline: as §2
[9] = tested on: Staphylococcus aureus; experiment: Antibacterial activity against methicillin-resistant Staphylococcus aureus clinical isolate at MIC99 after 12 hrs by microbroth dilution method in presence of 10% fetal bovine serum; format: functional, organism-based
Outline: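 Broth microdilution MIC99 run with 10% fetal bovine serum in the medium, after 12 h preincubation of compound with the serum. Plates incubated overnight at 37 °C without shaking. MIC99 taken as the lowest concentration giving complete growth inhibition.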

[10] = tested on: Caenorhabditis elegans; experiment: Toxicity in adult L4/juvenile L1 stages of Caenorhabditis elegans N2 assessed as effect on egg production at 64 ug/ml incubated for 96 hrs measured every 12 hrs; format: organism-based; conditions: in vivo
Outline: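 C. elegans N2 maintained on NGM agar at 22 °C. Compound mixed into molten NGM agar at 64 μg/mL. L4 adults, L1 juveniles and synchronized eggs transferred onto test plates and kept 96 h at 22 °C. Checked every 12 h for death, development and egg production. Gentamicin and […] as controls.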

[11] = tested on: Caenorhabditis elegans; experiment: Toxicity in adult L4/juvenile L1 stages of Caenorhabditis elegans N2 assessed as effect on locomotion at 64 ug/ml incubated for 96 hrs measured every 12 hrs; format: organism-based; conditions: in vivo
[12] = tested on: Pseudomonas aeruginosa; experiment: Antibacterial activity against Pseudomonas aeruginosa PAO1 ATCC 47085 at 0.5 times MIC99 after 24 hrs by checkerboard assay in presence of norfloxacin; format: functional; outline: as §2
[13] = tested on: Staphylococcus aureus; experiment: Bactericidal activity against Staphylococcus aureus RN4220 ATCC 35556 assessed as reduction in bacterial burden at 0.5 times MIC99 after 3 to 24 hrs by time kill assay in presence of 0.5 times MIC99 of kanamycin relative to control; format: functional; outline: as §3
[14] = tested on: Pseudomonas aeruginosa; experiment: Antibiofilm activity against Pseudomonas aeruginosa PAO1 ATCC 47085 assessed as dispersal of formed biofilm after 24 hrs by crystal violet staining-based spectrophotometry; format: functional, organism-based
Outline: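 Biofilms first grown 24 h on peg lids without compound, then washed. Pegs transferred into serially diluted compound in 10% LB-PBS and incubated a further 24 h at 37 °C. Remaining biofilm stained with crystal violet, eluted in ethanol and read at 600 nm. 300 μM EDTA as positive control for dispersal.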

[15] = tested on: Pseudomonas aeruginosa; experiment: Antibacterial activity against Pseudomonas aeruginosa PAO1 ATCC 47085 in exponential-phase assessed as cytoplasmic membrane depolarization at 1 to 4 times MIC99 by fluorescent probe DiSC3-5 based fluorophotometric analysis; format: functional, organism-based
Outline: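 Log-phase cells (OD600 ~0.7) washed and resuspended to OD600 0.05 in 5 mM HEPES pH 7.2 with 5 mM glucose and 100 mM KCl. Loaded with 0.4 μM DiSC3-5 in the dark until fluorescence fell stably by about 90%. Compound added at 4× or 1× MIC99 and fluorescence recorded continuously at 25 °C (ex 622/em 670 nm). 2,4-Dinitrophenol as positive control. Three independent experiments.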

[16] = tested on: Staphylococcus aureus; experiment: Antibacterial activity against methicillin-resistant Staphylococcus aureus clinical isolate 20225B SPA type 15 after 24 hrs by microbroth dilution method; format: functional
Outline: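 MRSA isolates from ICU surfaces, stored at −80 °C and grown in Mueller-Hinton broth. Overnight cultures diluted and added to serially diluted compound at ~10⁵ CFU/mL, broth microdilution. Plates incubated 24 h at 37 °C, growth read as absorbance at 620 nm. MIC99 taken as the lowest concentration giving complete growth inhibition.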

[17] = tested on: Staphylococcus aureus; experiment: Antibacterial activity against Staphylococcus aureus RN4220 ATCC 35556 in early exponential-phase assessed as lysis of cells at 2 times MIC99 after 30 to 60 mins by transmission electron microscopy; format: functional, organism-based; outline: as §1
[18] = tested on: Staphylococcus aureus; experiment: Antibacterial activity against Staphylococcus aureus RN4220 ATCC 35556 at 0.5 times MIC99 after 24 hrs by checkerboard assay in presence of norfloxacin; format: functional; outline: as §2

Structure (SMILES): Cl.Cl.S=C(NCCCNCCCCCNCCCNC(=S)NCC(c1ccccc1)c1ccccc1)NCC(c1ccccc1)c1ccccc1
- Activity [1]: Active
- MIC99 [2]: 2 µg/mL
- selectivity ratio [3]: 32
- fractional inhibitory concentration index (FICI) [4]: 0.75
- MIC99 [5]: 2 µg/mL
- Activity [6]: Active
- Activity [7]: Active
- fractional inhibitory concentration index (FICI) [8]: 2
- Activity [9]: Active
- Activity [10]: Non-toxic
- Activity [11]: Non-toxic
- fractional inhibitory concentration index (FICI) [12]: 0.75
- Activity [13]: >2 deltalog10CFU/ml
- Activity [14]: Active
- Activity [15]: Active
- MIC99 [16]: 1 µg/mL
- Activity [17]: Active
- fractional inhibitory concentration index (FICI) [18]: 0.75
